We go through 1 molecule from ChEMBL document CHEMBL3351896, “Small Molecule that Reverses Dexamethasone Resistance in T-cell Acute Lymphoblastic Leukemia (T-ALL)” (ACS Med Chem Lett, 2014).

Format in all cases: functional, cell-based
In assay [1] the test system is CUTLL1. The assay can be described thus: Effect on CHEK1 gene expression in human CUTLL1 cells in presence of 1 uM dexamethasone at 30 uM after 24 hrs by microarray method. Summed up: (§1)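 CUTLL1 T-ALL cells exposed 24 h to vehicle (DMSO), dexamethasone alone (1 μM), test agent alone (30 μM), or dexamethasone (1 μM) plus test agent (30 μM), in triplicate. Expression profiled by microarray. Leading-edge genes from GSEA were compared between the dexamethasone-plus-agent and dexamethasone-alone groups, using glucocorticoid-regulated gene sets from ALL patients on glucocorticoid therapy.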

In assay [2] the test system is CUTLL1. The assay can be described thus: Growth inhibition of human CUTLL1 cells at 50 uM in presence of etoposide after 48 hrs by alamar blue assay. (Resazurin is reduced to fluorescent resorufin, in cell work by metabolically active cells.)
Assay [3] relates to CUTLL1. The assay can be described thus: Effect on TIPIN gene expression in human CUTLL1 cells in absence of 1 uM dexamethasone at 30 uM after 24 hrs by microarray method. The procedure, abridged:
(§2)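 Human CUTLL1 T-ALL cells exposed for 24 h to vehicle (DMSO), dexamethasone alone (1 μM), test compound alone (30 μM), or dexamethasone 1 μM plus compound 30 μM, each in triplicate. Expression profiled by microarray. Glucocorticoid-regulated gene sets from ALL patients on glucocorticoid therapy scored by GSEA. Leading-edge genes compared between the combination and dexamethasone alone.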

For assay [4], the system named is CUTLL1. The assay can be described thus: Effect on RAD51AP1 gene expression in human CUTLL1 cells in absence of 1 uM dexamethasone at 30 uM after 24 hrs by microarray method. The procedure, abridged:
as §2

In assay [5] the test system is CUTLL1. In words: Growth inhibition of human CUTLL1 cells at 50 uM in presence of deferoxamine after 48 hrs by alamar blue assay.
Assay [6] has as its system CUTLL1. In words: Effect on ALYREF gene expression in human CUTLL1 cells in presence of 1 uM dexamethasone at 30 uM after 24 hrs by microarray method. The procedure, abridged: as §1
Assay [7] relates to CUTLL1. In words: Effect on USP1 gene expression in human CUTLL1 cells in absence of 1 uM dexamethasone at 30 uM after 24 hrs by microarray method. Summed up: as §2
In assay [8] the test system is CUTLL1. In words: Effect on BRCA1 gene expression in human CUTLL1 cells in presence of 1 uM dexamethasone at 30 uM after 24 hrs by microarray method. Summed up: as §1
The subject of assay [9] is CUTLL1. In words: Potentiation of dexamethasone-induced cytotoxicity against human CUTLL1 cells with high GR expression levels at 50 uM after 48 hrs by alamar blue assay. Summed up: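 Human CUTLL1 T-ALL cells engineered to express high (overexpressed) or low (knockdown) glucocorticoid receptor levels. Exposed to compound alone or with 1 μM dexamethasone. Alamar blue growth inhibition read after 48 h.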

Assay [10] deals with CUTLL1. In words: Growth inhibition of human CUTLL1 cells at 50 uM in presence of camptothecin after 48 hrs by alamar blue assay.
Assay [11] deals with CUTLL1. The assay can be described thus: Effect on CDT1 gene expression in human CUTLL1 cells in absence of 1 uM dexamethasone at 30 uM after 24 hrs by microarray method. The procedure, abridged: as §1
Assay [12] concerns CUTLL1. The assay can be described thus: Effect on GGNBP2 gene expression in human CUTLL1 cells in absence of 1 uM dexamethasone at 30 uM after 24 hrs by microarray method. The procedure, abridged:
as §1

For assay [13], the system named is CUTLL1. In words: Effect on MCM10 gene expression in human CUTLL1 cells in absence of 1 uM dexamethasone at 30 uM after 24 hrs by microarray method. Summed up: as §1
The test system of assay [14] is CUTLL1. The assay can be described thus: Effect on CDC25A gene expression in human CUTLL1 cells in presence of 1 uM dexamethasone at 30 uM after 24 hrs by microarray method. The procedure, abridged:
as §1

For assay [15], the system named is CUTLL1. In words: Effect on SMC2 gene expression in human CUTLL1 cells in presence of 1 uM dexamethasone at 30 uM after 24 hrs by microarray method. The procedure, abridged:
as §2

Assay [16] concerns CUTLL1. The assay can be described thus: Effect on SMC2 gene expression in human CUTLL1 cells in absence of 1 uM dexamethasone at 30 uM after 24 hrs by microarray method. Summed up:
as §2

Calls of active or inactive are those of the source. The calls are words filed in the database; no cut-off is given here.

Take `Nc1ncc(-c2ccncc2)c(C2CC2)n1`: the result in the assay on CUTLL1 [1], with CUTLL1 [6], in the assay with CUTLL1 [8], with CUTLL1 [9], in the assay on CUTLL1 [14] and with CUTLL1 [15] was Active. The “growth inhibition (GI)” value with CUTLL1 [2], in the assay with CUTLL1 [5] and with CUTLL1 [10] was “inactive” each time. Moreover, the result in the assay on CUTLL1 [3], with CUTLL1 [4], in the assay with CUTLL1 [7], in the assay with CUTLL1 [11], in the assay with CUTLL1 [12] and with CUTLL1 [13] was inactive. For the same molecule, in the assay with CUTLL1 [16], the outcome was inactive.
